Source: PubChem BioAssay (several laboratories)
Rows were chosen to be rich in hits. Some 27% of all compounds tested hit in one or more screens of this group.
CYP2C9 act: human CYP2C9 activators, primary screen, biochemical, luminescence | recombinant CYP2C9, luciferin-H conversion; stronger effect = higher value; factor 1 = untreated enzyme, 0 = blocked | activation factor at 5 µM | 96,000 tested, 1.4% active | AID 1024, 2008;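 active means activation factor of 2 or more for CYP2C9 at a 5 µM dose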
HIV Rev-RRE inh: HIV-1 Rev-RRE binding inhibitors, primary screen, biochemical, FRET, protein-RNA interaction | P05866 | Rev peptide-RRE RNA binding | inhibition, % at 8 µM | 97,000 tested, 0.79% active;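 active means inhibition above the screen-wide mean plus 3 SD, cut at about 35% in these data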
Target sequence (P05866 whole entry, looked up): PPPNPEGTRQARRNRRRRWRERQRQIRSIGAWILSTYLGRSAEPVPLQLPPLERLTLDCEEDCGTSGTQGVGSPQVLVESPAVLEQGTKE
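Assay system: labelled RRE RNA duplex and labelled Rev peptide / Medium: HEPES pH 7.5 salt buffer with EDTA / Reagent: labelled Rev peptide / Schedule: 5 + 15 min at 25 °C / Signal: FRET, excitation 480 nm, emission 540 nm donor and 671 nm acceptor / Benchmarks: DMSO and neomycin B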
Cav3 T inh: Cav3.2 calcium influx blockers – cell-based, Fluo-4 calcium fluorescence, FDSS, MLSMR library, primary screen. Voltage-dependent T-type calcium channel subunit alpha-1H (Homo sapiens), O95180. 100,000 tested, 4% active. B-score at 10 µM. Cav3.2-expressing cells; stronger effect = lower value;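 active means single-dose well whose peak fluorescence ratio is a statistical outlier from its plate by either plate-standardised score or position-corrected B-score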
CYP2C19 inh: blockers of cytochrome P450 2C19 activity – biochemical, luminescence, ADME assay, primary screen; P33261; CYP2C19 Supersomes, luciferin-H EGE luminescence, 30 min; inhibition, % at 5 µM; 96,000 tested, 21% active; AID 778, 2007;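 active means CYP2C19 inhibition above a set limit at 5 µM in the primary screen, cut at about 50% in these data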
Target sequence (P33261 whole entry, looked up): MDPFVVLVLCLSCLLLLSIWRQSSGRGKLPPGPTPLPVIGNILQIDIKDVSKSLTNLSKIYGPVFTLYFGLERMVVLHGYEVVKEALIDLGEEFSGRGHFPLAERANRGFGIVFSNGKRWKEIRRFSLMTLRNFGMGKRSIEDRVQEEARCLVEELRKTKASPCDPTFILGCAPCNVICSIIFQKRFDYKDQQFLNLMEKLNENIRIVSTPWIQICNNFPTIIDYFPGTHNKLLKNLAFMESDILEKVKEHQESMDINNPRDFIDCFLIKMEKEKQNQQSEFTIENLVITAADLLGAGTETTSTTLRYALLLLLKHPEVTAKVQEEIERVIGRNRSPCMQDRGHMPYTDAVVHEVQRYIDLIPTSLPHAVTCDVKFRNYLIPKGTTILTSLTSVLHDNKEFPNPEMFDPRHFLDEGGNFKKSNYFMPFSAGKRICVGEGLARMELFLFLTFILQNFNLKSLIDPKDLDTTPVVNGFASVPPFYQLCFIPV
CYP2C9 inhib: blockers of cytochrome P450 2C9 activity – biochemical, luminescence, ADME assay, primary screen; P11712; inhibition, % at 5 µM; 96,000 tested, 20% active; CYP2C9 Supersomes, luciferin-H conversion; AID 777, 2007;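 active means blocking of liver enzyme CYP2C9 beyond about 50% at 5 µM, limit read from the data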
CYP2C19 activ: human CYP2C19 activators, primary screen, biochemical, luminescence; recombinant CYP2C19, luciferin-H EGE luminescence; stronger effect = higher value; 0 = fully inhibited enzyme, 1 = untreated enzyme; activation factor at 5 µM; 96,000 tested, under 10 active; AID 1025, 2008;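 active means activation factor of at least 2 at 5 µM in the primary screen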
A number is an active result; n = inactive; x = not tested or not shown; [ ] = remark or other dose.

SMILES	CYP2C9 act	HIV Rev-RRE inh	Cav3 T inh	CYP2C19 inh	CYP2C9 inhib	CYP2C19 activ
COCCN(C(=O)Cc1cccs1)C(C(=O)NCc1ccc(OC)cc1)c1ccc(C(C)C)cc1 (stereo unspecified)	n	n	n	n	69	n
Cc1ccc(/C(O)=C2/C(=O)C(=O)N(CCN3CCOCC3)C2c2cccs2)cc1 (stereo unspecified)	n	n	x	n	n	n
CCCn1nnc(NC(=O)c2cccc(OCc3ccccc3)c2)n1	n	n	n	n	61	n
COc1ccc(NS(=O)(=O)c2coc(C(N)=O)c2)cc1Cl	x	n	n	x	x	x
COc1ccc(OC)c(C2NC(=O)c3sc(=S)n(-c4ccccc4)c3N2)c1 (stereo unspecified)	n	n	n	57	62	n
CC1=C(C(=O)OC(C)C)C(c2ccc(F)cc2)NC(=O)N1 (stereo unspecified)	n	n	n	85	n	n
CCCCn1c(SCC(=O)NCc2cccs2)nc2c1c(=O)n(C)c(=O)n2C	n	n	n	n	n	n
O=S(=O)(c1ccc2c(c1)OCCO2)N1CCC(n2nnc3cc(F)ccc32)CC1	x	n	n	x	x	x
COc1cccc(NC(=O)Cc2nnc(SCC(=O)c3ccccc3)n2C)c1	x	n	n	x	x	x
CCOC(=O)COc1ccc2c(c1)c(C(=O)OCC)c(C)n2CC	n	n	x	80	n	n
COC(=O)CSc1nc2ccccc2nc1SCC(=O)OC	n	n	n	54	n	n
O=C(c1ccccc1)N1CCN(C(=O)c2ccccc2Br)CC1	n	n	n	56	n	n
Cc1ccc(CNC(=O)CCS(=O)(=O)c2cc(Br)cc3c2N(C(=O)C2CC2)CC3)o1	n	x	n	n	89	n
Cc1ccc(S(=O)(=O)N2CN(Cc3ccco3)c3nc4ccccc4nc32)cc1	n	n	n	75.5	90.0	n
Cc1ccc(-c2cc(C(F)(F)F)n3ncc(C(=O)NCc4ccco4)c3n2)cc1	n	n	n	n	54	n
COc1ccc(N(CC(=O)Nc2cccc(C(F)(F)F)c2)S(C)(=O)=O)cc1	x	n	-3.3	x	x	x
CCSc1nnc(NC(=O)C(C)(C(F)(F)F)C(F)(F)F)s1	n	n	n	n	75	n
C=CCn1c(SCc2nc3ccccc3c(=O)[nH]2)nc2ccccc2c1=O	n	n	n	n	83	n
O=C(NCCCN1CCCC1=O)c1cccc(C(F)(F)F)c1	n	n	n	n	77	n
O=C1CC(C(=O)O)C2(CCCC2)O1 (stereo unspecified)	x	n	n	x	x	x
O=C(Nc1ccccc1N1CCN(C(=O)c2ccccc2)CC1)c1cc2ccccc2o1	n	n	n	96.9	95.6	n
COc1ccc(CCNC(=O)C2CCN(S(=O)(=O)c3cccc4nonc34)CC2)cc1OC	n	n	x	n	n	n
CCCCCC(C(=O)O)C(C)CC(=O)NC1CCCCC1 (stereo unspecified)	n	n	n	n	n	n
O=C(O)c1ccccc1NS(=O)(=O)c1ccc2c3c(cccc13)C(=O)N2	n	x	n	n	97	n
CCOC(=O)c1c2n(c3ccc(O)cc13)CCC2	x	n	n	x	x	x
SMILES	CYP2C9 act	HIV Rev-RRE inh	Cav3 T inh	CYP2C19 inh	CYP2C9 inhib	CYP2C19 activ
CC1(C)C=C(c2ccc(O)cc2)CC(C)(C)N1	n	n	n	n	n	n
COc1ccc(NC(=O)CSc2nc3ccccc3c(=O)n2CCNC(C)=O)cc1	n	n	n	94	58	n
CCCn1c2c(c(O)c(C(=O)Nc3ccc(OCC)cc3)c1=O)CCCC2	n	n	x	n	52.4	n
C=CCn1c(SCc2c(C)noc2C)nc2sc3c(c2c1=O)CCCCC3	n	n	-4.3	56	95	n
Cc1cc2ccccc2nc1SCC(=O)N1c2ccccc2CC1C (stereo unspecified)	n	n	n	n	n	n
Cn1c2c(c(=O)n(C)c1=O)C(NS(=O)(=O)c1ccc(Cl)cc1)(C(F)(F)F)C(=O)N2 (stereo unspecified)	n	n	n	n	n	n
Cn1c(C(=O)NCCN2CCc3ccccc3C2)cc2c(=O)n(C)c3ccccc3c21	n	n	n	n	n	n
COc1cccc2cc3c(=O)oc4ccccc4c3nc12	n	n	n	n	n	n
CS(=O)(=O)N(CCc1ccccc1)CC(N)=O	n	n	n	n	n	n
COc1ccccc1Oc1ccc2c(c1)C(=O)N(c1ccc(Br)c3cccnc13)C2=O	n	n	n	n	n	n
COc1ccc(NC(=O)CN2CCCC(C)C2)c([N+](=O)[O-])c1 (stereo unspecified)	n	n	n	n	n	n
COc1ccc(CNC(=O)C2CCN(S(=O)(=O)c3c(C)n[nH]c3C)CC2)cc1	n	n	n	n	n	n
O=S(=O)(c1cccc2cccnc12)N1CCc2ccccc21	n	n	n	n	n	n
Cc1cc(C)n2nc3nc4c(cc3c2n1)CCCC4	n	76	n	n	n	n
Cc1ccc(C)c(N2CCN(S(=O)(=O)c3ccc4c(c3)CCC(=O)N4)CC2)c1	n	n	n	n	78.5	n
O/N=C/c1cc(Br)ccc1OCc1ccc(F)cc1	x	n	-4.6	x	x	x
CC(C)CC(=O)Nc1ccccc1-c1nnn(CC(=O)N2CCOCC2)n1	n	n	n	n	n	n
C=CCOC(=O)C1=C(C)N(C)C(=O)NC1c1cc2c(cc1Br)OCO2 (stereo unspecified)	n	x	n	96	71	n
Cc1ccc(C2CC(=O)NC(SCc3ccccc3)=C2C#N)cc1 (stereo unspecified)	x	n	n	x	x	x
CC(=O)N1CC2(C)CN(C(C)=O)CC(C)(C1)C2O (stereo unspecified)	n	n	n	n	n	n
Cc1cc(N2CCOCC2)n2nc(C)c(-c3ccccc3)c2n1	n	n	3.81	n	n	n
CCOC(=O)CSc1nc(C2CC2)cc(-c2ccc(F)cc2)c1C#N	n	n	n	n	n	n
COc1ccc(NC(=S)NC(NC(=O)C(C)C)C(Cl)(Cl)Cl)c([N+](=O)[O-])c1 (stereo unspecified)	n	n	n	n	n	n
COc1cccc(C(=O)COC(=O)C(C)N2C(=O)C3C4C=CC(C4)C3C2=O)c1 (stereo unspecified)	n	n	n	n	n	n
Cc1ccc(-c2cc(C(F)(F)F)n3nc(C(=O)NCCCn4ccnc4)cc3n2)cc1C	n	n	n	88	80	n
O=C(NCCn1ccc2ccccc21)c1ccc(S(=O)(=O)N2CCOCC2)cc1	n	x	n	n	n	n
COc1cc(C(C(=O)NC(C)(C)C)N(C(=O)CNC(=O)c2cccs2)c2ccc(C(C)C)cc2)cc(OC)c1OC (stereo unspecified)	n	n	n	n	n	n
